Source: ChEMBL document CHEMBL4229550, “An antimycobacterial pleuromutilin analogue effective against dormant bacilli” (Bioorg Med Chem, 2018)
≈ marks a conversion by molar mass, not a printed value. Calls of active or inactive are those of the source. The calls are words filed in the database; no cut-off is given here.

Assays:
[1] = test system: Mycobacterium tuberculosis; experiment: Antibacterial activity against Mycobacterium tuberculosis Erdman infected in Balb/c mouse assessed as reduction in bacterial load in lungs at 2.5 mg/kg, po for 3 weeks starting from 10 days post infection measured on day 21 post infection; format: functional, Erdman = ATCC 35801
In short: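 Female BALB/c mice, 7–8 weeks old, are aerosol-infected with Mtb Erdman. From day 10 they receive oral gavage in water for three weeks, in groups of 5. Lungs and spleens are harvested at day 21 post-infection and plated for CFU. Efficacy is the log10 reduction in lung burden versus untreated (vehicle) controls.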

[2] = test system: Mycobacterium tuberculosis; experiment: Antibacterial activity against replicating Mycobacterium tuberculosis H37Rv incubated for 15 days under aerobic condition by MABA; format: functional; conditions: 360 h, read-out: MIC100
In short: (§1)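 Mtb H37Rv grown in 7H9/OADC at 37 °C with shaking to OD600 0.5. The 0.5-OD culture is exposed aerobically to serial dilutions for 15 days at 37 °C. Resazurin (0.02% stock) is then added for 4 h at 37 °C with shaking.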

[3] = test system: Vero; experiment: Cytotoxicity against African green monkey Vero cells assessed as reduction in cell viability after 72 hrs by MTT assay; format: cell-based; conditions: Chlorocebus sabaeus
In short: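 Vero cells were grown in complete EMEM with 10% FBS and exposed for 72 h to 0.78–200 µg/mL. The medium was then swapped for phenol-red-free EMEM and MTT was added. Formazan absorbance was read at 570 nm to give IC50.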

[4] = Selectivity index, ratio of IC50 for African green monkey Vero cells to MIC100 for replicating Mycobacterium tuberculosis H37Rv by MABA; format: toxicity; conditions: read-out: Selectivity Index
In short: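 Vero cells are cultured in EMEM with 10% FBS and exposed for 72 h to 0.78–200 µg/mL. Medium is switched to phenol-red-free EMEM, MTT is added, and formazan is read at 570 nm to give IC50. The selectivity index is Vero IC50 divided by the MABA MIC.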

[5] = test system: Mycobacterium tuberculosis; experiment: Bactericidal activity against replicating Mycobacterium tuberculosis H37Rv incubated for 15 days under aerobic condition by MABA; format: functional; conditions: 360 h; in short: as §1
[6] = test system: Mycobacterium tuberculosis; experiment: Bactericidal activity against non-replicating Mycobacterium tuberculosis CDC1551 expressing tdTomato infected in mouse J774A.1 cells at 2 times MIC up to 72 hrs by UV-Visible spectroscopic method; format: functional, organism-based
In short: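 J774A.1 macrophages are seeded at […] cells/well in DMEM and incubated overnight at 37 °C. They are infected with saline-washed Mtb CDC1551-tdTomato (10^6 bacteria, MOI ≈10), and extracellular bacteria are washed off with PBS. Treatment is at 2×MIC, with fluorescence emission read at 581 nm at 24, 48, 72 and 96 h. Survivors are confirmed by serial dilution and plating on 7H11.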

For `NNC(=O)c1ccncc1` [ISONIAZID], the “log(activity)” value [1] was 4.22, the MIC [2] was 0.04 to 0.1 µg/mL (≈ 0.292 to 0.729 µM) and the IC50 [3] was over 200 µg/mL. For the same compound, the selectivity ratio [4] was over 2000, the MBC [5] was 0.57 µg/mL (≈ 4.16 µM) and the Activity [6] was “inactive”.
